Measured values reported in PMC8217219 (Bone, 2021).
Blank lines part the entries; values can stand above or below the compound they belong to.

How the values were obtained:
MC3T3 cells [1] = assay: Hoechst staining; assay type: cell-based; conditions: subconfluent MC3T3 cells, 100μM, 3 days
How it was run: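 Subconfluent, proliferating MC3T3-E1 (sc4) cells were exposed to test compound at 1, 10 or 100 μM for 3 days. Cells were washed with PBS, covered with 0.1X Tris-EDTA, frozen at −80°C for at least 2 h and thawed at room temperature. They were then stained 15 min in the dark with Hoechst 33258 (0.5 μg/ml in 0.3 M NaCl, 5 mM Tris, pH 8.0). Fluorescence was read at 340/460 and fit to a DNA standard curve. Values were normalized to DMSO control (1:100 dilution); n = 3.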

MC3T3 cells [2] = assay: Live/Dead cytotoxicity assay; assay type: cell-based; conditions: subconfluent MC3T3 cells, 100μM, 3 days
How it was run: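 Viability was scored in subconfluent MC3T3-E1 (sc4) cultures after 3 days with test compound at 1, 10 or 100 μM. Medium was removed and cells were incubated 20 min with calcein-AM and ethidium homodimer-1 in PBS. Live-cell fluorescence was read at 465/540 nm. Values were normalized to DMSO-treated control (1:100 dilution).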

H3K27me3 = assay: Western blot of cellular H3K27me3 levels; assay type: cell-based, mouse; conditions: MC3T3 cells, single dose 1μM, 24 hour treatment, relative to Gapdh
MC3T3 cells [3] = assay: Alizarin red staining; assay type: cell-based, mouse; conditions: for osteogenic boosting (calcium deposition, alizarin red) / mineralization (alizarin red staining, percent coverage area): 5μM, day 18; for osteogenic boosting (calcium deposition, alizarin red): Ezh2 overexpressing MC3T3 cells; for mineralization (alizarin red staining, percent coverage area): control MC3T3 cells (empty vector)
MC3T3 cells [4] = assay: RT-qPCR of osteogenic genes; assay type: cell-based, mouse; conditions: for osteogenic markers (mRNA) / expression of bone-related genes: 5μM; for expression of bone-related genes: combined with Ezh2 siRNA knockdown, days five and ten
[5] = cited from earlier work
MC3T3 cells [6] = assay: Alkaline phosphatase; assay type: cell-based, mouse; conditions: day six; for alkaline phosphatase (Alpl) enzymatic activity: MC3T3 cells, optimal doses (40μM CPI-169, 5μM all others), vs vehicle
MC3T3 cells [7] = assay: MTS metabolic activity assay; assay type: cell-based; conditions: subconfluent MC3T3 cells, 10μM, 3 days
How it was run: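 Subconfluent MC3T3-E1 (sc4) cells were given test compound at 1, 10 or 100 μM for 3 days. The MTS reagent was used per kit protocol and absorbance was read at 490 nm. Metabolic activity was expressed relative to DMSO-treated control (1:100 dilution).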

[8] = 5μM day two to five, combined with Ezh2 siRNA knockdown, day 24
[9] = MC3T3 cell differentiation, day ten
[10] = MC3T3 cells overexpressing Ezh2, day ten

- cell numbers (Hoechst staining) (MC3T3 cells [1]): significant reductions
Compound: CC[C@H](C)n1cc(C)c2c(C(=O)NCc3c(C)cc(C)[nH]c3=O)cc(-c3ccc(N4CCNCC4)nc3)cc21 [GSK126]
- fraction of living cells (live/dead staining) (MC3T3 cells [2]): significant reductions
- reduction in H3K27me3 (H3K27me3): 2–3 fold
- ECM mineralization (alizarin red) (MC3T3 cells [3]; [8]): enhances ECM mineralization
- osteogenic boosting (calcium deposition, alizarin red) (MC3T3 cells [3]): not observed
- mineralization (alizarin red staining, percent coverage area) (MC3T3 cells [3]): accelerated mineralization and more intense alizarin red staining
- osteogenic markers (mRNA) (MC3T3 cells [4]; [9]): highly effective at increasing osteogenic markers
- osteogenic markers (mRNA) (MC3T3 cells [4]; [10]): not when cells overexpress Ezh2
- expression of bone-related genes (MC3T3 cells [4]): co-stimulates expression of bone-related genes
- adverse effects in other tissues and organs (e.g., spleen, liver) ([5]; adult mice (8–12 weeks) ref 29): no adverse effects
- bone anabolic effect ([5]; adult mice (8–12 weeks) ref 29): modestly bone anabolic
- bone accrual ([5]; normal and ovariectomized mice ref 29): effective for stimulation of bone accrual

- cell numbers (Hoechst staining) (MC3T3 cells [1]): significant reductions
Compound: Cc1cc(C)c(CNC(=O)c2cc(-c3ccc(N4CCN(C)CC4)nc3)cc3c2c(C)cn3C(C)C)c(=O)[nH]1 [GSK503]
- fraction of living cells (live/dead staining) (MC3T3 cells [2]): significant reductions
- reduction in H3K27me3 (H3K27me3): > 5 fold

Compound: CCS(=O)(=O)N1CCC([C@@H](C)n2c(C)c(C(=O)NCc3c(OC)cc(C)[nH]c3=O)c3ccccc32)CC1 [CPI-169]
- cell numbers (Hoechst staining) (MC3T3 cells [1]): not observed
- fraction of living cells (live/dead staining) (MC3T3 cells [2]): not observed
- optimal dose (MC3T3 cells [3]; MC3T3 cells, 2X dose, from alizarin red quantitation (Fig. 4, red arrows)): 40 µM
- alkaline phosphatase (Alpl) enzymatic activity (MC3T3 cells [6]): ~three fold stimulation

Compound: C[S+](C)[O-] [DMSO, dimethyl sulfoxide]
- Alpl enzymatic activity (MC3T3 cells [6]; low (0.05%) and high (0.4%) doses vs osteogenic medium (OM)): enhance Alpl enzymatic activity
- mRNA levels of osteoblast differentiation markers (Alpl, Sp7, Ibsp, Phospho1) (MC3T3 cells [4]; 0.05% DMSO or 0.4% DMSO vs no DMSO, osteogenic medium, six days): significantly elevated
- expression of late marker Bglap (MC3T3 cells [4]; DMSO 0.05% or 0.4% in osteogenic media, day ten): did not show compelling changes

- cell numbers (Hoechst staining) (MC3T3 cells [1]): significant reductions
Compound: Cc1cc(C)c(CN2CCc3c(Cl)cc(-c4c(C)noc4C)c(Cl)c3C2=O)c(=O)[nH]1 [PF-06726304]
- fraction of living cells (live/dead staining) (MC3T3 cells [2]): significant reductions

- cell numbers (Hoechst staining) (MC3T3 cells [1]): significant reductions
Compound: CCCc1cc(C)[nH]c(=O)c1CNC(=O)c1cc(-c2ccc(N3CCN(C(C)C)CC3)nc2)cc2c1cnn2C(C)C [UNC1999]
- fraction of living cells (live/dead staining) (MC3T3 cells [2]): significant reductions
- reduction in H3K27me3 (H3K27me3): > 5 fold
- ECM mineralization (alizarin red) (MC3T3 cells [3]; MC3T3 cells, optimal doses for first six days, day 24 and day 28): except UNC1999
- alkaline phosphatase (Alpl) enzymatic activity (MC3T3 cells [6]): except for UNC1999

Compound: CCN(c1cc(-c2ccc(CN3CCOCC3)cc2)cc(C(=O)NCc2c(C)cc(C)[nH]c2=O)c1C)C1CCOCC1 [EPZ-6438]
- metabolic activity (MTS) (MC3T3 cells [7]): less harmful to metabolic cell activity
- cell numbers (Hoechst staining) (MC3T3 cells [1]): significant reductions
- fraction of living cells (live/dead staining) (MC3T3 cells [2]): significant reductions
- reduction in H3K27me3 (H3K27me3): > 5 fold
- alizarin red staining compared with GSK126 co-treatment (MC3T3 cells [3]; 5μM combined with Ezh2 siRNA, day 24): more robust staining
- ECM mineralization (alizarin red) (MC3T3 cells [3]; [8]): enhances ECM mineralization
- osteogenic boosting (calcium deposition, alizarin red) (MC3T3 cells [3]): not observed
- mineralization (alizarin red staining, percent coverage area) (MC3T3 cells [3]): accelerated mineralization and more intense alizarin red staining
- osteogenic markers (mRNA) (MC3T3 cells [4]; [9]): highly effective at increasing osteogenic markers
- osteogenic markers (mRNA) (MC3T3 cells [4]; [10]): not when cells overexpress Ezh2
- expression of bone-related genes (MC3T3 cells [4]): co-stimulates expression of bone-related genes

Compound: CCC(CC)n1ccc2c(C(=O)NCc3c(C)cc(C)[nH]c3=O)cc(C#N)cc21 [EI1]
- metabolic activity (MTS) (MC3T3 cells [7]): less harmful to metabolic cell activity
- cell numbers (Hoechst staining) (MC3T3 cells [1]): not observed
- fraction of living cells (live/dead staining) (MC3T3 cells [2]): not observed
- reduction in H3K27me3 (H3K27me3): 2–3 fold
